Assay results as given in ChEMBL document CHEMBL1240415, “Design, synthesis and antimicrobial activities of some new quinoline derivatives carrying 1,2,3-triazole moiety” (2010).
In brackets after ≈: the same amount, converted by molar mass.

System: Staphylococcus aureus
Experiment: Antibacterial activity against Staphylococcus aureus ATTC 25923 after 3 to 4 days by serial plate dilution method
Type: functional
Conditions: not given
Outline: (§1)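 Serial dilutions in Mueller-Hinton broth in tubes, pH adjusted to 5.0 with phosphate buffer. Inoculated with a standardized bacterial suspension and incubated 16–18 h at 37 °C. MIC is the lowest concentration with no visible growth, tested over 6.25–100 µg/mL. Zones come from an agar well diffusion assay: compounds in DMSO are added to wells in seeded agar, DMSO control, triplicate plates, 37 °C for 3–4 days, inhibition zone diameter in mm.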

SMILES	diameter of the inhibition zone (DIZ) [mm]
COc1ccc2nc(C)cc(-n3cc(CN4CCC(N5CCOCC5)CC4)nn3)c2c1	10
COc1ccc2nc(C)cc(-n3cc(CN4CCN(C(C)C)CC4)nn3)c2c1	18
CCC(C)NCc1cn(-c2cc(C)nc3ccc(OC)cc23)nn1 (configuration not stated)	10
O=C(O)c1cn(C2CC2)c2cc(N3CCNCC3)c(F)cc2c1=O [CIPROFLOXACIN]	22

Same assay, conditions: Staphylococcus aureus, ATTC 25923

SMILES	MIC [µg/mL]
COc1ccc2nc(C)cc(-n3cc(CN4CCC(N5CCOCC5)CC4)nn3)c2c1	12.5 (≈ 29.6 µM)
COc1ccc2nc(C)cc(-n3cc(CN4CCN(C(C)C)CC4)nn3)c2c1	6.25 (≈ 16.4 µM)
CCC(C)NCc1cn(-c2cc(C)nc3ccc(OC)cc23)nn1 (configuration not stated)	12.5 (≈ 38.4 µM)

System: Escherichia coli
Experiment: Antibacterial activity against Escherichia coli ATTC 25922 after 3 to 4 days by serial plate dilution method
Type: functional
Conditions: not given
Outline: as §1

SMILES	diameter of the inhibition zone (DIZ) [mm]
COc1ccc2nc(C)cc(-n3cc(CN4CCC(N5CCOCC5)CC4)nn3)c2c1	11
COc1ccc2nc(C)cc(-n3cc(CN4CCN(C(C)C)CC4)nn3)c2c1	20
CCC(C)NCc1cn(-c2cc(C)nc3ccc(OC)cc23)nn1 (configuration not stated)	14
O=C(O)c1cn(C2CC2)c2cc(N3CCNCC3)c(F)cc2c1=O [CIPROFLOXACIN]	30

Same assay, conditions: Escherichia coli, ATTC 25922

SMILES	MIC [µg/mL]
COc1ccc2nc(C)cc(-n3cc(CN4CCC(N5CCOCC5)CC4)nn3)c2c1	12.5 (≈ 29.6 µM)
COc1ccc2nc(C)cc(-n3cc(CN4CCN(C(C)C)CC4)nn3)c2c1	6.25 (≈ 16.4 µM)
CCC(C)NCc1cn(-c2cc(C)nc3ccc(OC)cc23)nn1 (configuration not stated)	6.25 (≈ 19.2 µM)

System: Pseudomonas aeruginosa
Experiment: Antibacterial activity against Pseudomonas aeruginosa ATCC 27853 after 3 to 4 days by serial plate dilution method
Type: functional
Conditions: not given
Outline: as §1

SMILES	diameter of the inhibition zone (DIZ) [mm]
COc1ccc2nc(C)cc(-n3cc(CN4CCC(N5CCOCC5)CC4)nn3)c2c1	10
COc1ccc2nc(C)cc(-n3cc(CN4CCN(C(C)C)CC4)nn3)c2c1	14
CCC(C)NCc1cn(-c2cc(C)nc3ccc(OC)cc23)nn1 (configuration not stated)	10
O=C(O)c1cn(C2CC2)c2cc(N3CCNCC3)c(F)cc2c1=O [CIPROFLOXACIN]	16

Same assay, conditions: Pseudomonas aeruginosa, ATCC 27853

SMILES	MIC [µg/mL]
COc1ccc2nc(C)cc(-n3cc(CN4CCC(N5CCOCC5)CC4)nn3)c2c1	12.5 (≈ 29.6 µM)
COc1ccc2nc(C)cc(-n3cc(CN4CCN(C(C)C)CC4)nn3)c2c1	6.25 (≈ 16.4 µM)
CCC(C)NCc1cn(-c2cc(C)nc3ccc(OC)cc23)nn1 (configuration not stated)	12.5 (≈ 38.4 µM)

System: Klebsiella pneumoniae
Experiment: Antibacterial activity against recultured Klebsiella pneumoniae after 3 to 4 days by serial plate dilution method
Type: functional
Conditions: not given
Outline: as §1

SMILES	diameter of the inhibition zone (DIZ) [mm]
COc1ccc2nc(C)cc(-n3cc(CN4CCC(N5CCOCC5)CC4)nn3)c2c1	11
COc1ccc2nc(C)cc(-n3cc(CN4CCN(C(C)C)CC4)nn3)c2c1	16
CCC(C)NCc1cn(-c2cc(C)nc3ccc(OC)cc23)nn1 (configuration not stated)	11
O=C(O)c1cn(C2CC2)c2cc(N3CCNCC3)c(F)cc2c1=O [CIPROFLOXACIN]	23

Same assay, conditions: Klebsiella pneumoniae

SMILES	MIC [µg/mL]
COc1ccc2nc(C)cc(-n3cc(CN4CCC(N5CCOCC5)CC4)nn3)c2c1	12.5 (≈ 29.6 µM)
COc1ccc2nc(C)cc(-n3cc(CN4CCN(C(C)C)CC4)nn3)c2c1	6.25 (≈ 16.4 µM)
CCC(C)NCc1cn(-c2cc(C)nc3ccc(OC)cc23)nn1 (configuration not stated)	12.5 (≈ 38.4 µM)
O=C(O)c1cn(C2CC2)c2cc(N3CCNCC3)c(F)cc2c1=O [CIPROFLOXACIN]	6.25 (≈ 18.9 µM)

System: Streptococcus pyogenes
Experiment: Antibacterial activity against Streptococcus pyogenes after 3 to 4 days by serial plate dilution method
Type: functional
Conditions: not given
Outline: as §1

SMILES	diameter of the inhibition zone (DIZ) [mm]
COc1ccc2nc(C)cc(-n3cc(CN4CCC(N5CCOCC5)CC4)nn3)c2c1	12
COc1ccc2nc(C)cc(-n3cc(CN4CCN(C(C)C)CC4)nn3)c2c1	16
CCC(C)NCc1cn(-c2cc(C)nc3ccc(OC)cc23)nn1 (configuration not stated)	12
O=C(O)c1cn(C2CC2)c2cc(N3CCNCC3)c(F)cc2c1=O [CIPROFLOXACIN]	25

Same assay, conditions: Streptococcus pyogenes

SMILES	MIC [µg/mL]
COc1ccc2nc(C)cc(-n3cc(CN4CCC(N5CCOCC5)CC4)nn3)c2c1	12.5 (≈ 29.6 µM)
COc1ccc2nc(C)cc(-n3cc(CN4CCN(C(C)C)CC4)nn3)c2c1	6.25 (≈ 16.4 µM)
CCC(C)NCc1cn(-c2cc(C)nc3ccc(OC)cc23)nn1 (configuration not stated)	12.5 (≈ 38.4 µM)
O=C(O)c1cn(C2CC2)c2cc(N3CCNCC3)c(F)cc2c1=O [CIPROFLOXACIN]	6.25 (≈ 18.9 µM)

System: Aspergillus flavus
Experiment: Antifungal activity against Aspergillus flavus NCIM 524 after 3 to 4 days by serial plate dilution method
Type: functional
Conditions: not given
Outline: (§2)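 Sabouraud agar made from peptone, glucose and agar in water, pH 5.7. Fungal spores suspended in normal saline and used to lawn the plates, which were dried 1 h at 37 °C. Wells punched and compounds added in DMSO, with a DMSO solvent control. Triplicate plates held at 37 °C for 3–4 days. Read-out is inhibition zone diameter.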

SMILES	diameter of the inhibition zone (DIZ) [mm]
COc1ccc2nc(C)cc(-n3cc(CN4CCC(N5CCOCC5)CC4)nn3)c2c1	11
COc1ccc2nc(C)cc(-n3cc(CN4CCN(C(C)C)CC4)nn3)c2c1	16
CCC(C)NCc1cn(-c2cc(C)nc3ccc(OC)cc23)nn1 (configuration not stated)	11
Cc1cc(C2CCCCC2)n(O)c(=O)c1.NCCO [CICLOPIROX OLAMINE]	25

Same assay, conditions: Aspergillus flavus, NCIM 524

SMILES	MIC [µg/mL]
COc1ccc2nc(C)cc(-n3cc(CN4CCC(N5CCOCC5)CC4)nn3)c2c1	12.5 (≈ 29.6 µM)
COc1ccc2nc(C)cc(-n3cc(CN4CCN(C(C)C)CC4)nn3)c2c1	6.25 (≈ 16.4 µM)
CCC(C)NCc1cn(-c2cc(C)nc3ccc(OC)cc23)nn1 (configuration not stated)	12.5 (≈ 38.4 µM)
Cc1cc(C2CCCCC2)n(O)c(=O)c1.NCCO [CICLOPIROX OLAMINE]	3.12

System: Aspergillus fumigatus
Experiment: Antifungal activity against Aspergillus fumigatus NCIM 902 after 3 to 4 days by serial plate dilution method
Type: functional
Conditions: not given
Outline: as §2

SMILES	diameter of the inhibition zone (DIZ) [mm]
COc1ccc2nc(C)cc(-n3cc(CN4CCC(N5CCOCC5)CC4)nn3)c2c1	<10
COc1ccc2nc(C)cc(-n3cc(CN4CCN(C(C)C)CC4)nn3)c2c1	18
CCC(C)NCc1cn(-c2cc(C)nc3ccc(OC)cc23)nn1 (configuration not stated)	<10
Cc1cc(C2CCCCC2)n(O)c(=O)c1.NCCO [CICLOPIROX OLAMINE]	25

Same assay, conditions: Aspergillus fumigatus, NCIM 902

SMILES	MIC [µg/mL]
COc1ccc2nc(C)cc(-n3cc(CN4CCC(N5CCOCC5)CC4)nn3)c2c1	50 (≈ 118 µM)
COc1ccc2nc(C)cc(-n3cc(CN4CCN(C(C)C)CC4)nn3)c2c1	6.25 (≈ 16.4 µM)
CCC(C)NCc1cn(-c2cc(C)nc3ccc(OC)cc23)nn1 (configuration not stated)	25 (≈ 76.8 µM)
Cc1cc(C2CCCCC2)n(O)c(=O)c1.NCCO [CICLOPIROX OLAMINE]	6.25

System: Talaromyces marneffei
Experiment: Antifungal activity against recultured Penicillium marneffei after 3 to 4 days by serial plate dilution method
Type: functional
Conditions: not given
Outline: as §2

SMILES	diameter of the inhibition zone (DIZ) [mm]
COc1ccc2nc(C)cc(-n3cc(CN4CCC(N5CCOCC5)CC4)nn3)c2c1	<10
COc1ccc2nc(C)cc(-n3cc(CN4CCN(C(C)C)CC4)nn3)c2c1	14
CCC(C)NCc1cn(-c2cc(C)nc3ccc(OC)cc23)nn1 (configuration not stated)	10
Cc1cc(C2CCCCC2)n(O)c(=O)c1.NCCO [CICLOPIROX OLAMINE]	20

Same assay, conditions: Talaromyces marneffei

SMILES	MIC [µg/mL]
COc1ccc2nc(C)cc(-n3cc(CN4CCC(N5CCOCC5)CC4)nn3)c2c1	50 (≈ 118 µM)
COc1ccc2nc(C)cc(-n3cc(CN4CCN(C(C)C)CC4)nn3)c2c1	6.25 (≈ 16.4 µM)
CCC(C)NCc1cn(-c2cc(C)nc3ccc(OC)cc23)nn1 (configuration not stated)	12.5 (≈ 38.4 µM)
Cc1cc(C2CCCCC2)n(O)c(=O)c1.NCCO [CICLOPIROX OLAMINE]	6.25

System: Trichophyton mentagrophytes
Experiment: Antifungal activity against recultured Trichophyton mentagrophytes after 3 to 4 days by serial plate dilution method
Type: functional
Conditions: not given
Outline: as §2

SMILES	diameter of the inhibition zone (DIZ) [mm]
COc1ccc2nc(C)cc(-n3cc(CN4CCC(N5CCOCC5)CC4)nn3)c2c1	<10
COc1ccc2nc(C)cc(-n3cc(CN4CCN(C(C)C)CC4)nn3)c2c1	16
CCC(C)NCc1cn(-c2cc(C)nc3ccc(OC)cc23)nn1 (configuration not stated)	<10
Cc1cc(C2CCCCC2)n(O)c(=O)c1.NCCO [CICLOPIROX OLAMINE]	27

Same assay, conditions: Trichophyton mentagrophytes

SMILES	MIC [µg/mL]
COc1ccc2nc(C)cc(-n3cc(CN4CCC(N5CCOCC5)CC4)nn3)c2c1	50 (≈ 118 µM)
COc1ccc2nc(C)cc(-n3cc(CN4CCN(C(C)C)CC4)nn3)c2c1	6.25 (≈ 16.4 µM)
CCC(C)NCc1cn(-c2cc(C)nc3ccc(OC)cc23)nn1 (configuration not stated)	25 (≈ 76.8 µM)
Cc1cc(C2CCCCC2)n(O)c(=O)c1.NCCO [CICLOPIROX OLAMINE]	3.12

System: Candida albicans
Experiment: Antifungal activity against Candida albicans after 3 to 4 days by serial plate dilution method
Type: functional
Conditions: not given
Outline: as §2

SMILES	diameter of the inhibition zone (DIZ) [mm]
COc1ccc2nc(C)cc(-n3cc(CN4CCC(N5CCOCC5)CC4)nn3)c2c1	<10
COc1ccc2nc(C)cc(-n3cc(CN4CCN(C(C)C)CC4)nn3)c2c1	14
CCC(C)NCc1cn(-c2cc(C)nc3ccc(OC)cc23)nn1 (configuration not stated)	11
Cc1cc(C2CCCCC2)n(O)c(=O)c1.NCCO [CICLOPIROX OLAMINE]	20

Same assay, conditions: Candida albicans

SMILES	MIC [µg/mL]
COc1ccc2nc(C)cc(-n3cc(CN4CCC(N5CCOCC5)CC4)nn3)c2c1	50 (≈ 118 µM)
COc1ccc2nc(C)cc(-n3cc(CN4CCN(C(C)C)CC4)nn3)c2c1	6.25 (≈ 16.4 µM)
CCC(C)NCc1cn(-c2cc(C)nc3ccc(OC)cc23)nn1 (configuration not stated)	12.5 (≈ 38.4 µM)
Cc1cc(C2CCCCC2)n(O)c(=O)c1.NCCO [CICLOPIROX OLAMINE]	6.25
